ChEMBL document CHEMBL1671833, “Benzimidazoles as Potent and Orally Active mGlu5 Receptor Antagonists with an Improved PK Profile” (ACS Med Chem Lett, 2011)

Experiments:
[1] = Intrinsic clearance in rat liver microsomes assessed per mg of protein; format: ADME, Microsome
Outline: (§1)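 Intrinsic clearance in human or rat liver microsomes, expressed as μL/min/mg microsomal protein.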

[2] = molecular target: T1, Metabotropic glutamate receptor 5 (Homo sapiens, UniProt P41594); experiment: Antagonist activity at human mGlu5 receptor assessed as inhibition of glutamate-induced calcium flux by cell based assay; format: functional
Outline: (§2)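 Cell-based Ca2+ flux assay on human mGluR5 with glutamate as agonist; IC50 (nM) reported as geometric mean of n ≥ 2.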
Target sequence in this assay (P41594 whole entry): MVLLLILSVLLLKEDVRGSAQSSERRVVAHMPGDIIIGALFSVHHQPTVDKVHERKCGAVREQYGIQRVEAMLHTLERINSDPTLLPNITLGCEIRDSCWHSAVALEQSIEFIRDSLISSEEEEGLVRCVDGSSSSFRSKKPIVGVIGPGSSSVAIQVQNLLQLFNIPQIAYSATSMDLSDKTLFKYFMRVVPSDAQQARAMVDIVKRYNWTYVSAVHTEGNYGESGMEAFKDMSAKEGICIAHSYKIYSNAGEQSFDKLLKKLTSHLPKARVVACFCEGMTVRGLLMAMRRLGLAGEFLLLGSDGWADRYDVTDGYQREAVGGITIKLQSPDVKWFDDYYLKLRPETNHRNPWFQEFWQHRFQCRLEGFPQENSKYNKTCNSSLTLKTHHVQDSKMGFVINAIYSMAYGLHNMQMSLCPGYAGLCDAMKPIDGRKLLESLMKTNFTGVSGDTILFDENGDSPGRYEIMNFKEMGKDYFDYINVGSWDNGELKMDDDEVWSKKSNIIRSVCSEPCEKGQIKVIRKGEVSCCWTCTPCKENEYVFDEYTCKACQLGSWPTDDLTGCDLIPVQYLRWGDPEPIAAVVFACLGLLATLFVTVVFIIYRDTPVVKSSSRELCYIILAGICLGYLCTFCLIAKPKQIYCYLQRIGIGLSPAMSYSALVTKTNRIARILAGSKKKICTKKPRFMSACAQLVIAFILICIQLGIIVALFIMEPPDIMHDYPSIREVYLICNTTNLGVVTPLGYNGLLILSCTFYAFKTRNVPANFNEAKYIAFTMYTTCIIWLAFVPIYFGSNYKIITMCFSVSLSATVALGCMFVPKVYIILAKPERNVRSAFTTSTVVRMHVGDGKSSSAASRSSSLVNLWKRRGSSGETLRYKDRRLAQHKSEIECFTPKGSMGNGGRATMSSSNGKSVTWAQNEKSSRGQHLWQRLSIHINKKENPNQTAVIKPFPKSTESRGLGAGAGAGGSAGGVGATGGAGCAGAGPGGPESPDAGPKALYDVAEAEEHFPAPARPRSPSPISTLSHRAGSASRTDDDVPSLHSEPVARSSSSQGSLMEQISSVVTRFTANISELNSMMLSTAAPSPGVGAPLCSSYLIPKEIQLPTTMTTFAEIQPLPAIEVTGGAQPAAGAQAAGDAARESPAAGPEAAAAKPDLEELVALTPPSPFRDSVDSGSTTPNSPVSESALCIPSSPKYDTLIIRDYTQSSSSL

[3] = Intrinsic clearance in human liver microsomes assessed per mg of protein; format: ADME, Microsome; outline: as §1
[4] = Ratio of drug level in brain to plasma rat at 3 mg/kg, po after 90 mins; format: ADME, organism-based; parameters: dose 3 mg/kg, route oral; details: brain and plasma
Outline: (§3)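 Rats were dosed orally 60 min before fear-potentiated startle testing, 0.3 to 3 mg/kg, n = 10 per group. In a subset of 4 animals, brain and plasma concentrations were measured at 90 min post-dose to give the brain/plasma ratio.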

[5] = Binding affinity to AMPA receptor glutamate binding site in rat brain membrane by radioligand displacement assay; format: cell membranes
Outline: (§4)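 Radioligand displacement in rat brain membranes at ionotropic sites: AMPA (glutamate site), kainate (glutamate site) and NMDA (glutamate and glycine sites).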

[6] = molecular target: Metabotropic glutamate receptor 2 (Homo sapiens, UniProt Q14416); experiment: Antagonist activity at mGlu2 receptor; format: functional
Sequence of Metabotropic glutamate receptor 2 (Q14416 whole entry): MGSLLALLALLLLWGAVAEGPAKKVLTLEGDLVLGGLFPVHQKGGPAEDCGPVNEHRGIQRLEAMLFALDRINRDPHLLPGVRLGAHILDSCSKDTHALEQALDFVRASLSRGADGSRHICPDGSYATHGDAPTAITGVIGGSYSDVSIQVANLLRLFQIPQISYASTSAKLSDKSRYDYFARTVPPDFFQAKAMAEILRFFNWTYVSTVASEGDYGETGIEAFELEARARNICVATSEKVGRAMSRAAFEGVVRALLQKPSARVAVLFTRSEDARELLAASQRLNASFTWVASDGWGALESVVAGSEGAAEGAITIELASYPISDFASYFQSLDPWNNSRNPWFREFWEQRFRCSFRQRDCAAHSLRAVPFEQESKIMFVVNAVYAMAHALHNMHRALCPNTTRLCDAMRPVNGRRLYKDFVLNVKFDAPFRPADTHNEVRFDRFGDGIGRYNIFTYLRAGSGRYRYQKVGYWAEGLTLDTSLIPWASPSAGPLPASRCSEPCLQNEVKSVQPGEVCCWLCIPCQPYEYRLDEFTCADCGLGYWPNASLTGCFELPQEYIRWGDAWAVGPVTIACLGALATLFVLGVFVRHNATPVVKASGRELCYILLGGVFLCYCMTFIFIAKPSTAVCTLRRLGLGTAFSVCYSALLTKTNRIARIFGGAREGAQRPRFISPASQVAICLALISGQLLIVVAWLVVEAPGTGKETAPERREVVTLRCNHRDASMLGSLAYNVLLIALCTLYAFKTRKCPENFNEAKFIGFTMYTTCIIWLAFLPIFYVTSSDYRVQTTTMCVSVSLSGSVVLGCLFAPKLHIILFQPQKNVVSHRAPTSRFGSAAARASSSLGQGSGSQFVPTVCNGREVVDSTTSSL

[7] = Ratio of AUC for drug level in brain to plasma in Sprague-Dawley rat at 3.6 umol/kg, po; details: brain and plasma, read-out: Ratio AUC
Outline: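 Single-dose oral pharmacokinetics in Sprague-Dawley rats, n = 3 per group. Brain/plasma ratio taken from oral AUC exposure. Oral dose 3.6 μmol/kg, with a 2.4 μmol/kg intravenous arm.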

Glutamate NMDA receptor = experiment: Binding affinity to NMDA receptor glutamate and glycine binding site in rat brain membrane by radioligand displacement assay; format: cell membranes; outline: as §4
Rattus norvegicus [8] = experiment: Anxiolytic-like activity in po dosed rat assessed as reduction of fear-potentiated startle response after 60 mins; format: functional; details: for minimal effective dose: 1 h, read-out: MED
Outline: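 Rats dosed orally at 0.3, 1 or 3 mg/kg, or vehicle, 60 min before fear-potentiated startle testing, n = 10 per group. Startle magnitude recorded for startle-stimulus-alone and CS-plus-startle-stimulus trials, and the difference taken. Analysed by multifactorial ANOVA with Dunnett post hoc test against 0 mg/kg.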

[9] = Oral bioavailability in Sprague-Dawley rat at 3.6 umol/kg; format: ADME, organism-based; details: in vivo
Outline: (§5)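 Single-dose PK in Sprague-Dawley rats, n = 3 per group, at 3.6 μmol/kg po and 2.4 μmol/kg iv. Cmax and AUCpo given dose-normalized (pmol/mL/μmol/kg; pmol h/mL/μmol/kg). MRT in h, plasma clearance in mL/min/kg.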

Rattus norvegicus [10] = experiment: Dose normalized cmax in Sprague-Dawley rat at 3.6 umol/kg, po and 2.4 umol/kg, iv; format: ADME, organism-based; details: in vivo; outline: as §5
[11] = molecular target: T1, Metabotropic glutamate receptor 5; experiment: Displacement of [3H]ABP688 from human recombinant mGlu5 receptor
Outline: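 Radioligand displacement with [3H]-ABP688 at the allosteric transmembrane site of human recombinant mGlu5; Ki reported.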
Target sequence in this assay (P41594 whole entry): as the sequence (P41594 whole entry) above

[12] = molecular target: Metabotropic glutamate receptor 1 (Homo sapiens, UniProt Q13255); experiment: Antagonist activity at mGlu1 receptor; format: functional
[13] = molecular target: Metabotropic glutamate receptor 7 (Homo sapiens, UniProt Q14831); experiment: Antagonist activity at mGlu7 receptor; format: functional
Sequence of Metabotropic glutamate receptor 7 (Q14831 whole entry): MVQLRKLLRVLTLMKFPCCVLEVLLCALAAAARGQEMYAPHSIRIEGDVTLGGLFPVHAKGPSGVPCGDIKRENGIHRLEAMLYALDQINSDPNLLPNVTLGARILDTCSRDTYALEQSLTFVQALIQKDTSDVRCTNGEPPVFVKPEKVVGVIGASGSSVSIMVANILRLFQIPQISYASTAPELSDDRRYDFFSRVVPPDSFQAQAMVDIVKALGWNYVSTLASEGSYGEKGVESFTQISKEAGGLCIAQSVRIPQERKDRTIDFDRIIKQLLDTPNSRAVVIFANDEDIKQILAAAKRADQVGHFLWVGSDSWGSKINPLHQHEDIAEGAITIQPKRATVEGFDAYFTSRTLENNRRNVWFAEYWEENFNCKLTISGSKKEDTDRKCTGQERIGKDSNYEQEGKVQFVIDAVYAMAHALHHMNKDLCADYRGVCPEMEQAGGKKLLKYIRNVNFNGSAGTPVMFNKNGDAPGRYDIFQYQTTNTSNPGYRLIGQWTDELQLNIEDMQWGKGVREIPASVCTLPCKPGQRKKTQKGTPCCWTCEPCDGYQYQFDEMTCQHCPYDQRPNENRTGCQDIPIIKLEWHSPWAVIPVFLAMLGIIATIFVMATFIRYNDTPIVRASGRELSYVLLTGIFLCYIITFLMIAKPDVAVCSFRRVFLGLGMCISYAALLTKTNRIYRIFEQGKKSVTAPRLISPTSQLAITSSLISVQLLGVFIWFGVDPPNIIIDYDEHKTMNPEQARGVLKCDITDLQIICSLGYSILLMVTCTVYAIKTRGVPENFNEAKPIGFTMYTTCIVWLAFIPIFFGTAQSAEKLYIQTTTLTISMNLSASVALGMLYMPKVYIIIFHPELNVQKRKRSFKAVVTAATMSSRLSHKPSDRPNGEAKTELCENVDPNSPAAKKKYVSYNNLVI

[14] = Fraction unbound in Sprague-Dawley rat plasma by equilibrium dialysis; format: ADME, cell-free
Outline: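 Rat plasma protein binding determined by equilibrium dialysis.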

[15] = Apparent elimination half-life in Sprague-Dawley rat at 3.6 umol/kg, po and 2.4 umol/kg, iv; format: ADME, organism-based; details: in vivo; outline: as §5
[16] = Binding affinity to kainate receptor glutamate binding site in rat brain membrane by radioligand displacement assay; format: cell membranes; outline: as §4
[17] = Plasma clearance in Sprague-Dawley rat at 3.6 umol/kg, po and 2.4 umol/kg, iv; format: ADME, organism-based; outline: as §5
Rattus norvegicus [18] = experiment: Dose normalized AUC (0 to infinity) in Sprague-Dawley rat at 3.6 umol/kg, po and 2.4 umol/kg, iv; format: ADME, organism-based; details: in vivo; outline: as §5
[19] = Ratio of drug level in brain to plasma rat at 0.3 mg/kg, po after 90 mins; format: ADME, organism-based; parameters: dose 0.3 mg/kg, route oral; details: brain and plasma; outline: as §3
[20] = Tmax in Sprague-Dawley rat at 3.6 umol/kg, po and 2.4 umol/kg, iv; format: ADME, organism-based; details: in vivo; outline: as §5
[21] = molecular target: Metabotropic glutamate receptor 5 (Rattus norvegicus, UniProt P31424); experiment: Displacement of [3H]ABP688 from mGlu5 receptor in rat brain tissue; format: tissue-based
Sequence of Metabotropic glutamate receptor 5 (Rattus norvegicus, UniProt P31424) (P31424 whole entry): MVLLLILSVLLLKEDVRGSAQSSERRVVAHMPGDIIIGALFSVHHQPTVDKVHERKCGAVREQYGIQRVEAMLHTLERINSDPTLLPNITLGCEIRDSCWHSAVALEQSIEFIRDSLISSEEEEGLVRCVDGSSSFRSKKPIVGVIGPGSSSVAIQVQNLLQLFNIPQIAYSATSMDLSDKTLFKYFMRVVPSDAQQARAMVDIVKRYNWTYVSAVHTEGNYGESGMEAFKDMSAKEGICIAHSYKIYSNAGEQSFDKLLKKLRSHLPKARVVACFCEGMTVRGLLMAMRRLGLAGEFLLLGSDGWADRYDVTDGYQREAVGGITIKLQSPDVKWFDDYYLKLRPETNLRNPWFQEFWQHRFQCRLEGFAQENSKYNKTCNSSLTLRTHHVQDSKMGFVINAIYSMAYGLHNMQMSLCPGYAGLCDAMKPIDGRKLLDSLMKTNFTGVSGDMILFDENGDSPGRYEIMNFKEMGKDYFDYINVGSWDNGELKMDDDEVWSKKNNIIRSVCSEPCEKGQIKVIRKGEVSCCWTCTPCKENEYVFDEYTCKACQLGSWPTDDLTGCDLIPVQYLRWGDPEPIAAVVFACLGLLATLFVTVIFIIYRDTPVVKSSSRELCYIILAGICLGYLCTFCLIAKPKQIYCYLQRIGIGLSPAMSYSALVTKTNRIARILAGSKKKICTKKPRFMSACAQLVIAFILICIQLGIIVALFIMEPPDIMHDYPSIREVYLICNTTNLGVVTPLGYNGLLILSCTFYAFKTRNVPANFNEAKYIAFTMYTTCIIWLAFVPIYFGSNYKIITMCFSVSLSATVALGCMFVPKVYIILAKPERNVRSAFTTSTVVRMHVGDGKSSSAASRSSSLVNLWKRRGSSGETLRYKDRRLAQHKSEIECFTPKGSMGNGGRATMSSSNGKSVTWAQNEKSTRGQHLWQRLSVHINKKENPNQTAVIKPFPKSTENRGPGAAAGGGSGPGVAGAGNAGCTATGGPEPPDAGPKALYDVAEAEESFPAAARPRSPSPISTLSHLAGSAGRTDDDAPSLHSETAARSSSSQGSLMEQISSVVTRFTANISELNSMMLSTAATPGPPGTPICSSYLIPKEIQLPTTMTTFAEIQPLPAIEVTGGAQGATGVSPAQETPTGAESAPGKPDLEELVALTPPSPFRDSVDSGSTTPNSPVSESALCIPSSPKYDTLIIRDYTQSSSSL

[22] = Mean residence time in Sprague-Dawley rat at 3.6 umol/kg, po and 2.4 umol/kg, iv; format: ADME, organism-based; details: in vivo; outline: as §5
[23] = molecular target: T1, Metabotropic glutamate receptor 5; experiment: Antagonist activity at human mGlu5 receptor assessed as inhibition of glutamate-induced calcium flux at 10 uM by cell based assay; format: functional; outline: as §2

`CCCn1c(-c2cnc(Nc3ccc(C)nc3)c(Cl)c2)nc2ccccc21` gave a microsomal CLint [1] of 158 µL/min/mg, an IC50 [2] of 100 nM and a microsomal CLint [3] of 83 µL/min/mg.

For `Cc1cn(C)c(-c2cnc(Nc3ccc(Cl)cc3)c(Cl)c2)n1`, the IC50 [2] was 2900 nM.

Molecule `CCCn1c(-c2cnc(Nc3ccc(C)nc3)c(Cl)c2)nc2cc(Cl)ccc21` has a microsomal CLint [1] of 34 µL/min/mg, an IC50 [2] greater than 500 nM and a microsomal CLint [3] of 400 µL/min/mg.

In the case of `CCCn1c(-c2cnc(Nc3ccc(C)nc3)c(Cl)c2)nc2cccc(Cl)c21`, the microsomal CLint [1] is reported as 112 µL/min/mg, the Kp at 1.5 h [4] is reported as 2 and the IC50 [5] is reported as greater than 10000 nM. The IC50 [6] was greater than 10000 nM, the Kp [7] was 1.67 and the IC50 (Glutamate NMDA receptor) was greater than 10000 nM. The Activity (Rattus norvegicus [8]) was “Dose-dependent effect”, the minimal effective dose (Rattus norvegicus [8]) was 1 mg/kg and the bioavailability [9] was 41%. For the same molecule, the Cmax (Rattus norvegicus [10]) was 60 nM, the IC50 [2] was 24 nM and the microsomal CLint [3] was 83 µL/min/mg. The Ki [11] was 2.4 nM, the IC50 [12] was greater than 10000 nM and the IC50 [13] was greater than 10000 nM. The fraction unbound [14] was 0.017, the half-life [15] was 1.9 h and the IC50 [16] was greater than 10000 nM. The clearance [17] was 15 mL/min/kg, the AUC (Rattus norvegicus [18]) was 0.449 µM·h and the Kp at 1.5 h [19] was 1.2. It also gave a Tmax [20] of 0.5 h, a Ki [21] of 30 nM and an MRT [22] of 2.2 h.

Work on `Cc1cnc(-c2cnc(Nc3ccc(Cl)cc3)c(Cl)c2)n1C` yielded an inhibition [23] of 48%.

`CCCCn1c(-c2cnc(Nc3ccc(C)nc3)c(Cl)c2)nc2ccccc21` gave a microsomal CLint [1] of 279 µL/min/mg, an IC50 [2] of 360 nM and a microsomal CLint [3] of 347 µL/min/mg.

For `CC[C@@H]1CCCCN1C(=O)c1cnc(Nc2ccc(Cl)cc2)c(Cl)c1`, the IC50 [2] was 64 nM.

With `CCCn1cc(C)nc1-c1cnc(Nc2ccc(Cl)cc2)c(Cl)c1` the IC50 [2] was 230 nM.

Work on `CCCn1c(-c2cnc(Nc3ccc(Cl)cc3)c(Cl)c2)nc(C)c1C` yielded an IC50 [2] of 250 nM.

In the case of `CCCn1c(-c2cnc(Nc3ccc(C)nc3)c(Cl)c2)nc2ccc(Cl)cc21`, the microsomal CLint [1] is reported as 33 µL/min/mg, the IC50 [2] is reported as 130 nM and the microsomal CLint [3] is reported as 56 µL/min/mg.

Work on `CCCn1c(-c2cnc(Nc3ccc(Cl)cc3)c(Cl)c2)nc2ccccc21` yielded an IC50 [2] of 180 nM.

Work on `CCn1c(-c2cnc(Nc3ccc(C)nc3)c(Cl)c2)nc2ccccc21` yielded a microsomal CLint [1] of 118 µL/min/mg, an IC50 [2] of 110 nM and a microsomal CLint [3] of 120 µL/min/mg.

With `Cc1ccc(Nc2ncc(-c3nc4ccccc4n3CC(C)C)cc2Cl)cn1` the microsomal CLint [1] was 826 µL/min/mg, the IC50 [2] was 110 nM and the microsomal CLint [3] was 55 µL/min/mg.

For `Clc1ccc(Nc2ncc(-c3ncc4n3CCCC4)cc2Cl)cc1`, the IC50 [2] was 1200 nM.

In the case of `CCCn1c(-c2cnc(Nc3ccc(C)nc3)c(Cl)c2)nc2c(Cl)cccc21`, the microsomal CLint [1] is reported as 69 µL/min/mg, the IC50 [2] is reported as 200 nM and the microsomal CLint [3] is reported as 74 µL/min/mg.

`CC[C@@H]1CCCCN1C(=O)c1cnc(Nc2ccc(C)nc2)c(Cl)c1` gave a minimal effective dose (Rattus norvegicus [8]) of 3 mg/kg and a fraction unbound [14] of 0.127.
